Laboratory results as given in ChEMBL document CHEMBL4190366, “Discovery and synthesis of novel Wogonin derivatives with potent antitumor activity in vitro” (Eur J Med Chem, 2017).
Calls of active or inactive are those of the source. The rule behind the calls is not given here.

Legend:
[1] = Selectivity index, ratio of IC50 for human LO2 cells to IC50 for human HepG2 cells; assay type: toxicity; conditions: LO2 cells versus HepG2 cells, read-out: Ratio IC50
Method in brief: (§1)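 Selectivity ratio is L02 IC50 divided by cancer-cell IC50, each taken from the MTT viability assay.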

A549 [2] = experiment: Cytotoxicity in human A549 cells assessed as reduction in cell viability incubated for 72 hrs by MTT assay; conditions: A549, 72 h
[3] = Selectivity index, ratio of IC50 for human LO2 cells to IC50 for human LNCAP cells; assay type: toxicity; conditions: LO2 cells versus LNCAP cells, read-out: Ratio IC50; method in brief: as §1
[4] = Selectivity index, ratio of IC50 for human LO2 cells to IC50 for mouse B16 cells; assay type: toxicity; conditions: LO2 cells versus B16 cells, read-out: Ratio IC50; method in brief: as §1
B16 = experiment: Cytotoxicity in mouse B16 cells assessed as reduction in cell viability incubated for 72 hrs by MTT assay; assay type: functional, cell-based; conditions: for IC50: B16, 72 h
Method in brief: (§2)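 Cells pre-incubated 24 h at 37 °C, 5% CO2, then exposed to a range of compound concentrations for 72 h. Viability read as mitochondrial MTT-to-formazan conversion, absorbance at 570 nm.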

HepG2 [5] = experiment: Induction of ROS generation in human HepG2 cells at 2 to 6 uM incubated for 24 hrs by DCFH-DA staining based flow cytometry; assay type: functional, cell-based
Method in brief: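 HepG2 seeded at 6×10^4 cells/well and grown 24 h, then treated 24 h with 2, 4 or 6 µM. Washed with PBS and serum-free medium, loaded with serum-free DCFH-DA 30 min at 37 °C, washed twice cold. Fluorescence read by flow cytometry at 488/525 nm. Mean ± SEM, n = 3.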

HepG2 [6] = experiment: Induction of apoptosis in human HepG2 cells assessed as apoptosis level incubated for 24 hrs by FITC-labelled Annexin V/PI staining based flow cytometry; assay type: functional, cell-based
Method in brief: (§3)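 HepG2 treated 24 h with 2, 4 or 6 µM; 0.1% DMSO vehicle control. Stained with FITC-Annexin V/PI and analysed by flow cytometry 10-15 min after staining. Annexin V+/PI- counted as early/median apoptotic, Annexin V+/PI+ as late apoptotic.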

HepG2 [7] = experiment: Ratio of cytotoxicity in human HepG2 cells at 5 uM in presence of 5 mM NAC incubated for 48 hrs by MTT assay to cytotoxicity in human HepG2 cells at 5 uM in absence of 5 mM NAC incubated for 48 hrs by MTT assay; assay type: functional
Method in brief: (§4)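 HepG2 cells incubated 48 h with compound at 1, 5 or 10 µM, with or without 5 mM N-acetylcysteine. Ratio is cell viability with NAC divided by viability with compound alone at the same concentration.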

HepG2 [8] = experiment: Ratio of cytotoxicity in human HepG2 cells at 10 uM in presence of 5 mM NAC incubated for 48 hrs by MTT assay to cytotoxicity in human HepG2 cells at 10 uM in absence of 5 mM NAC incubated for 48 hrs by MTT assay; assay type: functional; method in brief: as §4
[9] = biological target: Cyclin-dependent kinase 2 (Homo sapiens, UniProt P24941); experiment: Inhibition of CDK2 (unknown origin)
Method in brief: (§5)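 Kinase profiling run as a contract service, with ATP at the Km of each kinase.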

HeLa = experiment: Cytotoxicity in human HeLa cells assessed as reduction in cell viability incubated for 72 hrs by MTT assay; assay type: functional, cell-based; method in brief: as §2
A549 [10] = experiment: Cytotoxicity in human A549 cells assessed as reduction in cell viability incubated for 72 hrs by MTT assay
[11] = Selectivity index, ratio of IC50 for human LO2 cells to IC50 for human A549 cells; assay type: toxicity; conditions: LO2 cells versus A549 cells, read-out: Ratio IC50; method in brief: as §1
HepG2 [12] = experiment: Cytotoxicity in human HepG2 cells assessed as reduction in cell viability incubated for 72 hrs by MTT assay; assay type: functional, cell-based; conditions: for IC50: HepG2, 72 h; method in brief: as §2
[13] = Selectivity index, ratio of IC50 for human LO2 cells to IC50 for human MCF7 cells; assay type: toxicity; conditions: LO2 cells versus MCF7 cells, read-out: Ratio IC50; method in brief: as §1
[14] = biological target: Hepatocyte growth factor receptor (Homo sapiens, UniProt P08581); experiment: Inhibition of c-Met (unknown origin); method in brief: as §5
MCF7 = experiment: Cytotoxicity in human MCF7 cells assessed as reduction in cell viability incubated for 72 hrs by MTT assay; assay type: functional, cell-based; conditions: for IC50: MCF7, 72 h; method in brief: as §2
HepG2 [15] = experiment: Ratio of cytotoxicity in human HepG2 cells at 1 uM in presence of 5 mM NAC incubated for 48 hrs by MTT assay to cytotoxicity in human HepG2 cells at 1 uM in absence of 5 mM NAC incubated for 48 hrs by MTT assay; assay type: functional; method in brief: as §4
[16] = biological target: Cyclin-dependent kinase 9 (Homo sapiens, UniProt P50750); experiment: Inhibition of CDK9 (unknown origin); method in brief: as §5
[17] = Selectivity index, ratio of IC50 for human LO2 cells to IC50 for human HeLa cells; assay type: toxicity; conditions: LO2 cells versus HeLa cells, read-out: Ratio IC50; method in brief: as §1
L02 [18] = experiment: Cytotoxicity in human LO2 cells assessed as reduction in cell viability at 30 uM incubated for 48 hrs by MTT assay; assay type: cell-based; conditions: l02, 48 h
Method in brief: (§6)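 Normal hepatic L02 cells incubated with compound for 48 h. Cell viability measured across a concentration series.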

LNCaP = experiment: Cytotoxicity in human LNCAP cells assessed as reduction in cell viability incubated for 72 hrs by MTT assay; assay type: functional, cell-based; method in brief: as §2
L02 [19] = experiment: Cytotoxicity in human LO2 cells assessed as reduction in cell viability at 15 uM incubated for 48 hrs by MTT assay; assay type: cell-based; conditions: l02, 48 h; method in brief: as §6
HepG2 [20] = experiment: Induction of apoptosis in human HepG2 cells assessed as apoptosis level at 6 uM incubated for 24 hrs by FITC-labelled Annexin V/PI staining based flow cytometry (reference value: 2.6%); assay type: functional; method in brief: as §3
HepG2 [21] = experiment: Induction of apoptosis in human HepG2 cells assessed as apoptosis level at 2 to 4 uM incubated for 24 hrs by FITC-labelled Annexin V/PI staining based flow cytometry; assay type: functional, cell-based; method in brief: as §3
HepG2 [22] = experiment: Induction of apoptosis in human HepG2 cells assessed as apoptosis level at 6 uM incubated for 24 hrs by FITC-labelled Annexin V/PI staining based flow cytometry (reference value: 3.4%); assay type: functional; method in brief: as §3

Cyclin-dependent kinase 9, sequence (P50750 whole entry): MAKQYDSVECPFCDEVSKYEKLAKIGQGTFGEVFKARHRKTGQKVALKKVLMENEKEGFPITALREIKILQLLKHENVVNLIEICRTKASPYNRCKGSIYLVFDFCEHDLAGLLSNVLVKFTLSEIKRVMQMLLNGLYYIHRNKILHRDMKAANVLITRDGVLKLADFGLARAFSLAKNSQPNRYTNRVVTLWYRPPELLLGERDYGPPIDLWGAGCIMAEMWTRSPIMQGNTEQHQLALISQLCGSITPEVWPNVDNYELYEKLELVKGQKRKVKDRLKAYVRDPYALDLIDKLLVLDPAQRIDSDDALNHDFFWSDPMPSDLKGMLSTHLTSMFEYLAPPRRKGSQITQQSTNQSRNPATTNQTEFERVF
Hepatocyte growth factor receptor, sequence (P08581 whole entry): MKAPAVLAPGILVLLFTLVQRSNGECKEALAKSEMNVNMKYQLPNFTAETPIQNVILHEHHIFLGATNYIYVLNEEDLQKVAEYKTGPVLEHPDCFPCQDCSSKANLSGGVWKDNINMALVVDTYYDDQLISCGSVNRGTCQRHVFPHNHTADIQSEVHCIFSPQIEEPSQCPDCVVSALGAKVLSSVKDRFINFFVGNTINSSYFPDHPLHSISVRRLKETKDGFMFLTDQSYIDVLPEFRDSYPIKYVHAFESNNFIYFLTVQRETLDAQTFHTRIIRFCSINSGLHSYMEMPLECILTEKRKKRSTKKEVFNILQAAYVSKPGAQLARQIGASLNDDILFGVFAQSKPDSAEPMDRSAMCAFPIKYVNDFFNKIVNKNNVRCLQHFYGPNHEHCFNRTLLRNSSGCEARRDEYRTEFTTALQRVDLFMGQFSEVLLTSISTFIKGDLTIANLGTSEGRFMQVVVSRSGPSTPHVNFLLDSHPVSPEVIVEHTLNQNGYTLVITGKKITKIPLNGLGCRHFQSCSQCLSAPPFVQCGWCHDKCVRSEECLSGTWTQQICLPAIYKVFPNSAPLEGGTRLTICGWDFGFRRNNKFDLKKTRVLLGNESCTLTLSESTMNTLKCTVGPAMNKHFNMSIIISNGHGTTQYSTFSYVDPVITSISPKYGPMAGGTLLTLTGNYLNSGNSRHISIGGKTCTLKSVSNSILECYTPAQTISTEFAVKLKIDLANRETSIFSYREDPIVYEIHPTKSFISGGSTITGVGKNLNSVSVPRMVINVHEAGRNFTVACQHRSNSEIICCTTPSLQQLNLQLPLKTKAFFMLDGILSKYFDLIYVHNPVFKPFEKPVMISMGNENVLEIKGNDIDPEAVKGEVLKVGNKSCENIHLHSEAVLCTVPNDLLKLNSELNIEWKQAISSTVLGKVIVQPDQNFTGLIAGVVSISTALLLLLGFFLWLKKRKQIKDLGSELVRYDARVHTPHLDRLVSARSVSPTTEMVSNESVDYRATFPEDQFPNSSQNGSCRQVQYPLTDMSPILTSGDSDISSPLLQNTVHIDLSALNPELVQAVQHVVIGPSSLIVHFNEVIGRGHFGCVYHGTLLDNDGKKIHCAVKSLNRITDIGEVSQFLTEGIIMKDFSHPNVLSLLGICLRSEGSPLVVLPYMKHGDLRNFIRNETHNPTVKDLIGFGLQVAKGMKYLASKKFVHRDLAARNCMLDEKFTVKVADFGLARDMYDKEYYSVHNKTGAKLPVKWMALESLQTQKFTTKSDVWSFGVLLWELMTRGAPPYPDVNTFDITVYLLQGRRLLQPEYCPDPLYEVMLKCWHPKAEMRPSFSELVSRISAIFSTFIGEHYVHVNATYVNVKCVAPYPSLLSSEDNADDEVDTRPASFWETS

Molecule `CN1CCN(CCCCOc2c(OCc3ccc(C#N)cc3)cc(O)c3c(=O)cc(-c4ccccc4)oc23)CC1` has a selectivity ratio [1] of 27, an IC50 (A549 [2]) of 2.14 µM and a selectivity ratio [3] of 4.3 to 27. For the same molecule, the selectivity ratio [4] was 4.3 to 27, the Activity (B16) was “Dose-dependent effect” and the IC50 (B16) was 3.7 µM. The Activity (HepG2 [5]) was “Dose-dependent effect”, the Activity (HepG2 [6]) was “Dose-dependent effect” and the Ratio (HepG2 [7]) was 5.5. The Ratio (HepG2 [8]) was 7, the IC50 [9] was 6.7 µM and the Activity (HeLa) was “Dose-dependent effect”. For the same molecule, the IC50 (HeLa) was 2.65 µM, the Activity (A549 [10]) was “Dose-dependent effect” and the selectivity ratio [11] was 4.3 to 27. For the same molecule, the Activity (HepG2 [12]) was “Dose-dependent effect”, the IC50 (HepG2 [12]) was 0.59 µM and the selectivity ratio [13] was 4.3 to 27. The IC50 [14] was 35 µM, the Activity (MCF7) was “Dose-dependent effect” and the IC50 (MCF7) was 2.42 µM. It also gave a Ratio (HepG2 [15]) of 2.7, an IC50 [16] of 0.87 µM and a selectivity ratio [17] of 4.3 to 27. The Activity (L02 [18]) was “Toxic”, the Activity (LNCaP) was “Dose-dependent effect” and the IC50 (LNCaP) was 1.72 µM. For the same molecule, the Activity (L02 [19]) was “Non-Toxic”, the Activity (HepG2 [20]) was 30.7% and the Activity (HepG2 [21]) was “inactive”.
Molecule `CN(C)CCCOc1c(OCc2ccccc2)cc(O)c2c(=O)cc(-c3ccccc3)oc12` has an IC50 (A549 [2]) of 2.91 µM, an IC50 (B16) of 5.42 µM and an IC50 (HepG2 [12]) of 4.95 µM. The IC50 (MCF7) was 3.21 µM.
In the case of `CN1CCN(CCCCOc2c(OCc3nc4ccccc4s3)cc(O)c3c(=O)cc(-c4ccccc4)oc23)CC1`, the IC50 (A549 [2]) is reported as 1.06 µM, the IC50 (B16) is reported as 2.78 µM and the IC50 (HepG2 [12]) is reported as 5.44 µM. The IC50 (MCF7) was 4.85 µM.
Work on `COc1ccccc1-c1cc(=O)c2c(O)cc(OCCCCN3CCN(C)CC3)c(OC)c2o1` yielded an IC50 (A549 [2]) of 6.79 µM, an IC50 (B16) of 9.3 µM and an IC50 (HepG2 [12]) of 2.33 µM. For the same molecule, the IC50 (MCF7) was 5.43 µM.
`COc1c(OCCCCN2CCN(C)CC2)cc(O)c2c(=O)cc(-c3ccc(Cl)cc3)oc12` showed an IC50 (A549 [2]) of 1.43 µM, an IC50 (B16) of 2.09 µM and an IC50 (HepG2 [12]) of 3.75 µM. The IC50 (MCF7) was 3.21 µM.
Work on `COc1c(OCCCCN2CCN(C)CC2)cc(O)c2c(=O)cc(-c3ccc(F)cc3)oc12` yielded an IC50 (A549 [2]) of 2.22 µM, an IC50 (B16) of 4.32 µM and an IC50 (HepG2 [12]) of 2.81 µM. For the same molecule, the IC50 (MCF7) was 3.86 µM.
For `COc1c(OCCCCN2CCN(C)CC2)cc(O)c2c(=O)cc(-c3ccc(F)cc3Br)oc12`, the IC50 (A549 [2]) was 2.98 µM, the IC50 (B16) was 3.44 µM and the IC50 (HepG2 [12]) was 2.13 µM. The IC50 (MCF7) was 3.09 µM.
With `COc1c(OCCCCN2CCN(C)CC2)cc(O)c2c(=O)cc(-c3ccc(C(F)(F)F)cc3)oc12` the IC50 (A549 [2]) was 2.89 µM, the IC50 (B16) was 4.99 µM and the IC50 (HepG2 [12]) was 2.4 µM. The IC50 (MCF7) was 2.98 µM.
With `COc1c(OCCCCN2CCN(C)CC2)cc(O)c2c(=O)cc(-c3ccc([N+](=O)[O-])cc3)oc12` the IC50 (A549 [2]) was 3.21 µM, the IC50 (B16) was 2.89 µM and the IC50 (HepG2 [12]) was 2.62 µM. For the same molecule, the IC50 (MCF7) was 4.09 µM.
In the case of `CN1CCN(CCCCOc2c(OCc3nc4ccccc4o3)cc(O)c3c(=O)cc(-c4ccccc4)oc23)CC1`, the IC50 (A549 [2]) is reported as 3.87 µM, the IC50 (B16) is reported as 2.08 µM and the IC50 (HepG2 [12]) is reported as 4.11 µM. For the same molecule, the IC50 (MCF7) was 4.98 µM.
With `CN1CCN(CCCCOc2c(OCc3ccccc3)cc(O)c3c(=O)cc(-c4ccccc4)oc23)CC1` the IC50 (A549 [2]) was 2.91 µM, the IC50 (B16) was 2.37 µM and the Activity (HepG2 [5]) was “Dose-dependent effect”. The Activity (HepG2 [6]) was “Dose-dependent effect”, the Activity (HepG2 [22]) was 20.7% and the IC50 (HepG2 [12]) was 1.5 µM. For the same molecule, the IC50 (MCF7) was 2.93 µM and the Activity (HepG2 [21]) was “inactive”.
Molecule `CN1CCN(CCOc2c(OCc3ccccc3)cc(O)c3c(=O)cc(-c4ccccc4)oc23)CC1` has an IC50 (A549 [2]) of 4.41 µM, an IC50 (B16) of 4.37 µM and an IC50 (HepG2 [12]) of 2.89 µM. For the same molecule, the IC50 (MCF7) was 4.43 µM.
Work on `CN1CCN(CCCCOc2c(OCc3ccco3)cc(O)c3c(=O)cc(-c4ccccc4)oc23)CC1` yielded an IC50 (A549 [2]) of 3.6 µM, an IC50 (B16) of 3.53 µM and an IC50 (HepG2 [12]) of 4.11 µM. The IC50 (MCF7) was 2.77 µM.
In the case of `CN1CCN(CCCOc2c(OCc3ccccc3)cc(O)c3c(=O)cc(-c4ccccc4)oc23)CC1`, the IC50 (A549 [2]) is reported as 3.94 µM, the IC50 (B16) is reported as 3.76 µM and the IC50 (HepG2 [12]) is reported as 3.11 µM. The IC50 (MCF7) was 1.02 µM.
Molecule `O=c1cc(-c2ccccc2)oc2c(OCCCCN(CCO)CCO)c(OCc3ccccc3)cc(O)c12` has an IC50 (A549 [2]) of 4.35 µM, an IC50 (B16) of 3.76 µM and an IC50 (HepG2 [12]) of 3.14 µM. It also gave an IC50 (MCF7) of 1.09 µM.
Molecule `O=c1[nH]cc(F)c(=O)[nH]1` [FLUOROURACIL] has an IC50 (B16) of 1.19 µM and an IC50 (MCF7) of 14.7 µM.
